The results in this text go back to ChEMBL document CHEMBL2380276, “Synthesis and antiproliferative evaluation of piperazine-1-carbothiohydrazide derivatives of indolin-2-one” (Bioorg Med Chem Lett, 2013).

Format in all cases: functional, cell-based
In one assay the test system is A549. Put plainly: Cytotoxicity against human A549 cells assessed as growth inhibition after 72 hrs by MTT assay. Conditions: A549, 72 h. Summed up: (§1)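 MTT proliferation assay; cells exposed 72 h, first screened at 100 μM with ≥50% inhibition versus vehicle-treated cells counted active; active compounds then tested at various concentrations to derive IC50 (concentration giving 50% proliferation inhibition). Sunitinib positive control. Means ± SD of three separate experiments.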

The next assay has as its system HCT-116. Put plainly: Cytotoxicity against human HCT116 cells assessed as growth inhibition after 72 hrs by MTT assay. Conditions: HCT-116, 72 h. Summed up: as §1
Background: Formazan colour is commonly taken as a measure of viable cells.

For a further assay, the system named is MCF7. The experiment in a line: Cytotoxicity against human MCF7 cells assessed as growth inhibition after 72 hrs by MTT assay. The following applies: MCF7, 72 h. A digest of the protocol:
as §1

pIC50: −log10 of the molar value. Some results are limits rather than exact numbers.

For the molecule `O=C1Nc2ccc(Cl)cc2/C1=N/NC(=S)N1CCN(c2ccc([N+](=O)[O-])cc2)CC1`, the negative-log IC50 (pIC50) in the assay with A549 is 4.93; with HCT-116, 4.92; in the assay with MCF7 it was 4.68.

Regarding `O=C1Nc2ccc(F)cc2/C1=N/NC(=S)N1CCN(c2ccccc2)CC1`, the pIC50 was 4.68 in the assay with A549, 4.91 in the assay on HCT-116 and 4.61 with MCF7.

For `O=C1Nc2ccc(Cl)cc2/C1=N/NC(=S)N1CCN(c2ccccc2[N+](=O)[O-])CC1`, the negative-log IC50 (pIC50) with A549 is 5.25; in the assay with HCT-116 it was 5.34; in the assay on MCF7 it was 5.13.

For `Cc1ccc(N2CCN(C(=S)N/N=C3\C(=O)Nc4ccc(Cl)cc43)CC2)c(C)c1`, the negative-log IC50 (pIC50) is 5.44 in the assay with A549, 5.14 with HCT-116 and 4.97 with MCF7.

As for `Cc1ccc2c(c1)/C(=N/NC(=S)N1CCN(c3ccccc3)CC1)C(=O)N2`, the negative logarithm of the IC50 (pIC50) is 5.01 with A549, 5.02 in the assay on HCT-116 and 4.83 in the assay with MCF7.

Turning to `O=C1Nc2c(Br)cc(Br)cc2/C1=N/NC(=S)N1CCN(c2ccccc2)CC1`, the negative-log IC50 (pIC50) is 5.21 in the assay with A549, 5.20 in the assay on HCT-116 and 4.94 in the assay on MCF7.

On to `O=C1Nc2ccc(Cl)cc2/C1=N/NC(=S)N1CCN(c2ccc(F)cc2)CC1`, for which the negative-log IC50 (pIC50) in the assay with A549 is 5.05; in the assay with HCT-116 it was 5.20; in the assay on MCF7, 4.91.

As for `O=C1Nc2ccc(Cl)cc2/C1=N/NC(=S)N1CCN(c2ccccc2Cl)CC1`, the pIC50 in the assay on A549 was 5.10; in the assay with HCT-116, 5.31; with MCF7, 4.93.

Take `O=C1Nc2cccc(Cl)c2/C1=N/NC(=S)N1CCN(c2ccccc2)CC1`: the negative-log IC50 (pIC50) in the assay on A549 is 4.25; in the assay on HCT-116 it was 4.38; with MCF7, 4.28.

In the case of `Cc1ccc(NC(=S)N/N=C2\C(=O)Nc3ccc(Cl)cc32)c(C)c1`, the pIC50 with A549, with HCT-116 and in the assay on MCF7 was below 4.00 in each case.

Regarding `O=C1Nc2ccc(Cl)cc2/C1=N/NC(=S)N1CCN(c2ccccc2F)CC1`, the results for the pIC50 in the assay with A549, in the assay on HCT-116 and with MCF7 were 4.98, 5.08 and 4.82, respectively.

Take `O=C1Nc2ccccc2/C1=N/NC(=S)Nc1ccccc1`: the pIC50 in the assay on A549, in the assay on HCT-116 and in the assay with MCF7 was below 4.00 in each case.

For the molecule `O=C1Nc2ccccc2/C1=N/NC(=S)N1CCN(c2ccccc2)CC1`, the figures for the negative logarithm of the IC50 (pIC50) in the assay on A549, with HCT-116 and with MCF7 were 4.73, 4.95 and 4.60, respectively.

Regarding `CCN(CC)CCNC(=O)c1c(C)[nH]c(/C=C2\C(=O)Nc3ccc(F)cc32)c1C` [SUNITINIB], the pIC50 was 5.61 with A549, 5.33 in the assay on HCT-116 and 5.20 in the assay with MCF7.

Take `O=C1Nc2ccc(Cl)cc2/C1=N/NC(=S)N1CCN(c2ccccc2)CC1`: the pIC50 was 5.13 with A549, 5.46 in the assay on HCT-116 and 4.98 with MCF7.

In the case of `O=C1Nc2ccc(Cl)cc2/C1=N/NC(=S)Nc1ccccc1`, the pIC50 was 4.48 with A549, 4.51 with HCT-116 and 4.46 in the assay on MCF7.

As for `O=C1Nc2ccc(Cl)cc2/C1=N/NC(=S)N1CCN(c2ccc(Cl)c(Cl)c2)CC1`, the pIC50 with A549 was 5.10; in the assay with HCT-116, 5.24; with MCF7, 4.97.

Take `O=C1Nc2cc(Cl)ccc2/C1=N/NC(=S)N1CCN(c2ccccc2)CC1`: the pIC50 in the assay with A549 was 4.56; with HCT-116, 4.75; in the assay on MCF7 it was 4.64.

For `O=C1Nc2cc(Br)ccc2/C1=N/NC(=S)N1CCN(c2ccccc2)CC1`, the figures for the pIC50 with A549, in the assay with HCT-116 and in the assay with MCF7 were 4.80, 4.84 and 4.71, respectively.

Take `O=C1Nc2ccc(Br)cc2/C1=N/NC(=S)N1CCN(c2ccccc2)CC1`: the pIC50 in the assay with A549 is 4.91; in the assay on HCT-116, 4.98; in the assay on MCF7, 4.69.

On to `Cc1ccccc1N1CCN(C(=S)N/N=C2\C(=O)Nc3ccc(Cl)cc32)CC1`, for which the negative-log IC50 (pIC50) in the assay with A549 is 5.19; with HCT-116 it was 5.31; in the assay on MCF7, 4.96.

As to `COc1ccc(N2CCN(C(=S)N/N=C3\C(=O)Nc4ccc(Cl)cc43)CC2)cc1`, the pIC50 is 5.11 in the assay with A549, 5.11 in the assay on HCT-116 and 4.86 in the assay on MCF7.

For the molecule `O=C1Nc2cccc(Br)c2/C1=N/NC(=S)N1CCN(c2ccccc2)CC1`, the negative logarithm of the IC50 (pIC50) is 4.27 in the assay with A549, 4.47 in the assay with HCT-116 and 4.39 with MCF7.

In the case of `COc1ccc2c(c1)/C(=N/NC(=S)N1CCN(c3ccccc3)CC1)C(=O)N2`, the pIC50 in the assay on A549 was 5.12; in the assay with HCT-116 it was 5.02; in the assay with MCF7, 4.84.

`O=C1Nc2ccc([N+](=O)[O-])cc2/C1=N/NC(=S)N1CCN(c2ccccc2)CC1`: the pIC50 with A549 was 4.75; in the assay with HCT-116, 4.82; in the assay with MCF7, 4.63.

Regarding `O=C1Nc2ccc(Cl)cc2/C1=N/NC(=S)N1CCN(c2ccc(Cl)cc2)CC1`, the pIC50 was 5.09 in the assay on A549, 5.27 in the assay on HCT-116 and 4.88 in the assay on MCF7.

`Cc1ccc(N2CCN(C(=S)N/N=C3\C(=O)Nc4ccc(Cl)cc43)CC2)cc1`: the figures for the negative logarithm of the IC50 (pIC50) in the assay on A549, in the assay with HCT-116 and in the assay on MCF7 were 4.99, 5.19 and 4.77, respectively.

In the case of `O=C1Nc2ccc(Cl)cc2/C1=N/NC(=S)N1CCN(c2ccc(F)cc2F)CC1`, the negative logarithm of the IC50 (pIC50) was 4.94 with A549, 5.23 in the assay with HCT-116 and 4.70 in the assay on MCF7.

Broadly, the pIC50 is the negative decadic logarithm of the IC50, by convention in mol/L.
